# Sampled rows, rich in hits. Any-hit rate of the full collection: about 1.3%.
# DAGLB inhibitor – blocks human DAGLB lipase activity; inhibition, % at 5.17 µM; Q8NCG7; HEK293T DAGLB membrane lysate, EnzChek fluorogenic substrate; actives 0.059% (n = 340,000); AID 504411; in the data active means inhibition above about 34%;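 further: 0% = enzyme with vehicle and 100% = wells lacking enzyme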
# Target sequence (Q8NCG7 whole entry, looked up): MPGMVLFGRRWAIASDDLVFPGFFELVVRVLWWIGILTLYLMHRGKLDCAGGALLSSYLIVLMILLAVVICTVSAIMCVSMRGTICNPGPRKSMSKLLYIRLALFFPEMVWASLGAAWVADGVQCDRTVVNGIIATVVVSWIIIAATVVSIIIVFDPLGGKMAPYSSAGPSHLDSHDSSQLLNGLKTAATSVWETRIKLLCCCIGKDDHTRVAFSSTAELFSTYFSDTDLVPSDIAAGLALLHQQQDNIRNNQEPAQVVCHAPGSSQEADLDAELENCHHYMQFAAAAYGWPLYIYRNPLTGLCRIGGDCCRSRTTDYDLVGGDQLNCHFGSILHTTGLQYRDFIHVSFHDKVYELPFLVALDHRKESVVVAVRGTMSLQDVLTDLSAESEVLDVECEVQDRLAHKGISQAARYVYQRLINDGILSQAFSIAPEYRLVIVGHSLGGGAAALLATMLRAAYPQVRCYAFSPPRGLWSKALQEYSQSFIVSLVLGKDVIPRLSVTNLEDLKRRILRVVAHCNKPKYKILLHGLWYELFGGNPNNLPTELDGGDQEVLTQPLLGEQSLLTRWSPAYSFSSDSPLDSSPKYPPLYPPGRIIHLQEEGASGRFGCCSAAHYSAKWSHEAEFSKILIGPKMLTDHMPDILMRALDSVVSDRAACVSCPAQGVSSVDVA
# iPSC survival up – enhancers of human iPSC single-cell survival | hiPSC single-cell survival, ATPlite luminescence; 100% = ROCK inhibitor wells, 0% = DMSO | survival enhancement, % at 20 µM | actives 0.044% (n = 360,000) | AID 602274; in the data active means survival enhancement above about 18%;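 further: cells exposed to compounds for 16 hours before the ATP read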
# MT1-MMP act inh – blocks activation of human MT1-MMP; P50281; GFP/RFP ratio change, % at 20 µM; actives 0.061% (n = 360,000); AID 651647; HT1080 RFP-PRO-GFP cells, GFP/RFP ratio fluorescence, overnight; percent of plate control window, DMSO zero;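 active means GFP/RFP ratio change of at least 30% with cell ATP level not reduced by more than half and red fluorescence within 50% of control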
#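 Test system: HT1080 RFP-PRO-GFP cells; Benchmarks: DMSO and RFP-L50D-GFP cell wells; Timing: cells overnight before dosing, compound overnight, 37 °C, 5% CO2; Compound: one 20 µM compound dose with 1% DMSO; Read-out: GFP/RFP fluorescence ratio.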
# SKN-1 block – blocks SKN-1 activity in C. elegans; actives 0.49% (n = 360,000); C. elegans VP596 Pgst-4::GFP/RFP ratio, acrylamide-induced, 24 h; inhibition, % at 21.8 µM;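 active means interference check ratio from 0.5 to 1.5 plus GFP to RFP signal ratio inhibition reaching or exceeding a fixed threshold, cut at about 30% in these data, passing the limit was not always enough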
# FAS-TE inh – FAS thioesterase (human) inhibition | P49327 | recombinant FAS-TE, OMFH fluorogenic substrate, fluorescence endpoint | actives 0.67% (n = 360,000) | AID 602261 | inhibition, % at 15 µM;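 active means compounds whose normalised, plate-corrected inhibition of enzyme fluorescence in the single-dose primary screen is 50% or more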;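 further: 0% = DMSO with enzyme and 100% = substrate without enzyme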
# DAGLB confirm – DAGLB (human) inhibition, confirmation screen | shares compounds with DAGLB inhibitor | actives 73% (n = 190) | inhibition, % at 5.17 µM | HEK293T DAGLB membrane lysate, EnzChek fluorogenic substrate | AID 504445;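 active means mean inhibition over triplicate wells above a set limit taken from the primary lipase screen, cut at about 34% in these data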;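 further: 0% = DAGLB with DMSO and 100% = wells lacking DAGLB enzyme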
# Starred values were filed as active, the others as inactive; · = no result shown.
SMILES,DAGLB inhibitor,iPSC survival up,MT1-MMP act inh,SKN-1 block,FAS-TE inh,DAGLB confirm
Cc1ccccc1Cn1cnc2c(cnn2C(C)(C)C)c1=O,-5.8,2.1,3.6,11.1,-0.3,·
CCOC1=C2[C@@H](CN(S(=O)(=O)c3ccc(C)cc3)[C@H]2c2cccs2)[C@H]2C(=O)N(c3ccccc3)C(=O)[C@H]2C1,·,-0.6,-0.4,9.5,11.6,·
Cc1cc(N2CCN(c3ccccc3)CC2)n2ncnc2n1,0.2,-0.3,5.5,6.7,-3.2,·
Brc1ccc(-c2cnc(-c3cccs3)o2)cc1,-13.1,-1.8,-2.8,89.4*,16.8,·
Cc1ccc(C2=C(O)C(=O)C(c3ccc(C)cc3)=C(O)C2=O)cc1,59.6*,-0.2,-2.6,-19.0,26.6,25.1
COCCCNC(=O)c1csc([C@@H]2O[C@H](CO)[C@H](O)[C@H](O)[C@H]2O)n1,·,-1.1,3.0,-12.1,-9.2,·
COc1ccc(CNC(C)C(=O)Nc2ccc3ccccc3c2)cc1OC (centres undefined),-1.6,-0.4,1.3,50.8*,0.4,·
COC(=O)c1nc(-c2ccc(C)cc2)oc1N(C)C,-0.8,2.5,-2.5,-3.6,-1.7,·
COc1ccc(-c2ccc(/C=C3/C(=N)N4C(C)=CSC4=NC3=O)o2)c([N+](=O)[O-])c1,14.1,2.8,16.4,43.1*,-2.1,·
O=C(c1cc(O)c(O)c([N+](=O)[O-])c1)c1ccccc1F,37.7*,-2.9,13.3,-23.1,22.1,23.2
CCN(CC)c1ccc(N=Nc2nn(C)c(C)c2[N+](=O)[O-])cc1,44.0*,-2.5,43.8,22.0,24.5,45.9*
CN(C)c1ccc(N=Nc2ccccc2C(=O)OCC(=O)NCC2CCCCC2)cc1,39.3*,-1.0,21.8,10.0,33.0,43.2*
O=C(Nc1ccc([N+](=O)[O-])cc1)/C(=C/c1cccc([N+](=O)[O-])c1)NC(=O)C1CCCCC1,1.1,-2.0,3.4,15.8,59.0*,·
CCOC(=O)[C@]12CCCC=C1N(Cc1cccc3ccccc13)C(=O)[C@H](CC(=O)N1CCSCC1)C2,·,-0.2,-3.5,12.7,15.0,·
COc1cc(/C=C2/C(=O)NN(c3cccc(C)c3)C2=O)cc([N+](=O)[O-])c1O,15.8,-0.6,11.3,3.4,-3.0,·
CC1(C2CC2)NC(=O)N(CC(=O)Nc2ccc(Cl)c([N+](=O)[O-])c2)C1=O (centres undefined),2.9,-0.2,3.8,6.0,25.9,·
Cc1nn(CC(=O)N2CCc3ccccc3C2)c(C)c1[N+](=O)[O-],-4.0,2.8,-1.3,-0.4,20.8,·
C[C@@H]1C(c2cccc(Cl)c2)=NN(c2ccccc2)[C@H]1C(=O)N1CCOC1=O,-0.7,2.6,-3.9,-0.8,17.7,·
Clc1ccc(N2CCN(/N=C/c3ccncc3)CC2)cc1,5.4,-0.4,5.6,62.1*,3.6,·
COc1cc(N=Nc2ccc(Br)cc2)cc(C=O)c1O,37.9*,0.9,29.0,26.1,6.1,27.8
O=C(NC(C(=O)N/N=C/c1cccc2ccccc12)c1n[nH]c(=O)c2ccccc12)c1ccccc1 (centres undefined),38.6*,5.9,3.0,6.4,22.8,40.3*
CCCCNC(=S)N(C)/N=C/c1ccc(F)cc1,-14.2,-0.6,-1.3,3.9,31.0,·
O=c1cc(-c2ccccc2Cl)oc2c(NS(=O)(=O)c3cc(Cl)cc(Cl)c3O)ccc(O)c12,40.8*,-1.4,-42.2,4.2,67.5*,37.9*
CC(C)(C)C(=O)c1c(N)[nH]c(C(=O)c2ccccc2)c1-c1ccc(Cl)cc1,·,1.2,3.4,18.5,6.4,·
CC(NC(=O)c1cccs1)c1n[nH]c(=S)n1C (centres undefined),-1.2,0.8,-3.7,1.3,-8.9,·
CCCCNC(=O)OCC(CC)NC(=O)OCC(C)C (centres undefined),-1.3,-2.3,0.9,36.0*,-4.9,·
O=[N+]([O-])c1ccc(S(=O)(=O)Nc2ccc(-c3ccc(N4CCCC4)nn3)cc2)cc1,4.5,-0.2,5.0,17.8,25.0,·
CC1(C(=O)O)CCCN1C(=O)c1cccc(OC(F)(F)F)c1 (centres undefined),·,-3.2,2.4,11.9,-7.6,·

# From PubChem BioAssay
